Data set [1] has as its system Malme-3M. The data set is described as follows: Inhibition of cellular viability of Malme-3M cells. It counts as functional, Homo sapiens.
For data set [2], the system named is Malme-3M. The data set is described as follows: Inhibition of basal ERK phosphorylation in Malme-3M cells. The format is functional, Homo sapiens.
For data set [3], the system named is Rattus norvegicus. The data set is described as follows: AUC in rat at 10 mg/kg, po. The format is ADME, organism-based, Sprague-Dawley, Plasma. Also on record: dose 10 mg/kg, route oral. As to conditions: in vivo. The procedure, abridged: (§1)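 Male Sprague Dawley rats (6-10 weeks) were given 10 mg/kg by oral gavage (2 mg/mL in 1% CMC/0.5% Tween 80, 5 mL/kg). Tail-vein EDTA blood was drawn at 15 and 30 min and 1, 2, 4, 8, 12, 24, 48, 72 h. Plasma was quantified by LC/MS/MS after methanol precipitation. Parameters came from non-compartmental analysis.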

Data set [4] relates to HT-29. The data set is described as follows: Inhibition of ERK phosphorylation in HT29 tumor bearing NCr-nu/nu mice after 4 hrs at 10 mg/kg, po. It counts as functional. As to conditions: Mus musculus, HT-29, 4 h.
The nature of data set [5]: Half life in rat at 1 mg/kg, iv. It counts as ADME, organism-based. Also on record: dose 1 mg/kg, route intravenous. As to conditions: Sprague-Dawley, in vivo. In outline:
(§2)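 Male Sprague Dawley rats (6-10 weeks), fed ad lib, dosed IV at 1 mg/kg (1 mg/mL in 10% DMSO/90% normal saline, 1 mL/kg). Tail-vein EDTA blood sampled 1, 5, 15, 30 min and 1, 2, 4, 8, 12, 24 h. Plasma analysed by LC/MS/MS after methanol protein precipitation, range 9 ng/mL to 20 µg/mL. Parameters derived by non-compartmental analysis.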

Data set [6] in a line: Aqueous solubility at pH 6.5. It counts as physicochemical. In outline: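 Thermodynamic shake-flask method: crystalline solid (0.5 mg, crystallinity confirmed by polarizing microscopy) in 0.5 mL 10 mM potassium phosphate, pH 6.5, swirled 24 h at room temperature. Filtered aliquots were quantified by HPLC-PDA against a calibration curve.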
Data set [7] in a line: Half life in rat at 10 mg/kg, po. Also noted: dose 10 mg/kg, route oral. The format is ADME, organism-based. As to conditions: Sprague-Dawley, in vivo. In outline: as §1
Data set [8] has as its system Rattus norvegicus. The data set is described as follows: AUC in rat at 1 mg/kg, iv. It counts as ADME, organism-based, Sprague-Dawley, Plasma. Also on record: dose 1 mg/kg, route intravenous. The settings on record: in vivo. The procedure, abridged: as §2
The nature of data set [9]: Clearance in presence of human hepatocytes. It counts as ADME, cell-based, Liver, Hepatocyte. The procedure, abridged: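 Human hepatocytes (fresh or cryopreserved) diluted to 2 x 10⁶ viable cells/mL in supplemented Krebs-Henseleit buffer pH 7.3, mixed 1:1 with 2 µM compound working solution. Incubated at 37 °C, 5% CO₂, duplicates, one plate per timepoint. Quenched with labetalol internal standard and centrifuged; compound remaining measured by LC-MS/MS (ESI+, MRM).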

The nature of data set [10]: Volume of distribution in rat. The format is ADME, organism-based. As to conditions: Sprague-Dawley, in vivo, read-out: Vdss. The procedure, abridged:
(§3)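 Male Sprague Dawley rats (6-10 weeks) received IV 1 mg/kg (10% DMSO/90% saline) and PO 10 mg/kg (1% CMC/0.5% Tween 80). Serial tail-vein plasma was taken up to 24 h (IV) or 72 h (PO) and analysed by LC/MS/MS (9 ng/mL to 20 µg/mL). Parameters were calculated non-compartmentally.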

The nature of data set [11]: Oral bioavailability in rat. The format is ADME, organism-based. As to conditions: Sprague-Dawley, in vivo. In outline: as §3
The nature of data set [12]: Clearance in rat. The format is ADME, organism-based. As to conditions: Sprague-Dawley, in vivo. The procedure, abridged: as §3
In data set [13] the test system is HT-29. The data set is described as follows: Inhibition of ERK phosphorylation in HT29 tumor bearing Ncr-nu/nu mice after 12 hrs at 10 mg/kg, po. The settings on record: Mus musculus, HT-29, 12 h. The format is functional.

Structures are written as SMILES. ≈ marks a conversion by molar mass, not a printed value.

Take `Cn1cc(C(=O)NOCCO)c(Nc2ccc(Br)cc2F)cc1=O`: the results for the Activity in [1] and in [2] were 460 nM and 73 nM, respectively.
Consider `CNC(=O)c1cn(C)c(=O)c(F)c1Nc1ccc(Br)cc1F`, for which the Activity in data set [1] is listed as 405 nM; in data set [2], 68 nM.
Regarding `COc1ncc(C(=O)NOCCO)c(Nc2ccc(Br)cc2F)c1Cl`, the figures for the Activity in data set [1] and in [2] were above 5000 nM and above 10000 nM, respectively.
In the case of `Cn1cc(C(=O)NCC2CC2)c(Nc2ccc(Br)cc2F)c(F)c1=O`, the Activity in data set [1] was above 5000 nM; in [2], 1206 nM.
For the compound `Cc1c(Nc2ccc(Br)cc2F)c(C(=O)NOCC2CC2)cn(C)c1=O`, the Activity in [1] came to 46 nM; in data set [2], 7.5 nM.
For `Cn1cc(C(=O)NOCCO)c(Nc2ccc(Br)cc2F)c(Cl)c1=O` the same measures were 175 nM and 26 nM.
With `Cn1cc(C(=O)NOCCO)c(Nc2ccc(Br)cc2F)c(F)c1=O`, the values for the Activity in data set [1] and in [2] were 115 nM and 22 nM, respectively.
By AUC is commonly meant concentration integrated over time. High values mean high exposure, low ones low exposure. In general, inhibition in vivo refers to how much of the control response was suppressed. High values mean a strong effect, low ones a weak effect. A word on the half-life: it is the time needed for the level to fall by half in the phase considered. A high value points to slow loss. The solubility is how much of the substance goes into solution per volume. By bioavailability is commonly meant dose-corrected exposure relative to a reference, in per cent. Low readings indicate poor availability, high ones good availability. For orientation: clearance means the volume of plasma or blood freed of the substance per unit of time. Consider `Cn1cc(C(N)=O)c(Nc2ccc(Br)cc2F)c(F)c1=O`, for which the exposure (AUC) in data set [3] was 23000 ng·h/mL; in [8], 2500 ng·h/mL. Further, the inhibition in vivo at 10 mg/kg in data set [4] is above 80%; in [13] it was 50%. Further, the results for the half-life in [5] and in data set [7] were 1.8 h and 11 h, respectively. Also, the solubility in [6] amounted to 26 µg/mL (≈ 72.6 µM). The CLhep predicted in data set [9] was 9 mL/min/kg. Moreover, the Vd in data set [10] worked out at 0.8 L/kg. Moreover, the Activity turned out to be 48 nM in data set [1] and 7.1 nM in data set [2]. For the same compound, the bioavailability in [11] is 100%. The compound also showed a clearance in [12] of 5.7 mL/min/kg.

(Values after ChEMBL document CHEMBL1147738, “Potent and selective mitogen-activated protein kinase kinase (MEK) 1,2 inhibitors. 1. 4-(4-bromo-2-fluorophenylamino)-1- methylpyridin-2(1H)-ones” (J Med Chem, 2006).)
